The IC50 is the concentration needed to halve the response being measured. Broadly, the fraction unbound is free concentration divided by total concentration. A word on the half-life: it is how long it takes for the measured level to halve. One may read the bioavailability as the share of a dose that reaches the circulation, judged against a reference dose that is usually intravenous. The term clearance denotes the rate of elimination divided by the concentration.

Calls of active or inactive are those of the source. The calls are words filed in the database; no cut-off is given here.

Here are results for one molecule from ChEMBL document CHEMBL1949557, “Discovery of INCB3284, a Potent, Selective, and Orally Bioavailable hCCR2 Antagonist” (ACS Med Chem Lett, 2011).

The target in data set [1] is C-C chemokine receptor type 2 (Homo sapiens, UniProt P41597). As to the kind of experiment: Inhibition of human CCR2-mediated intracellular calcium mobilization by cell based assay. Format: functional. (In general: A change in cytosolic calcium serves as a functional read-out for many receptors and channels.)
C-C chemokine receptor type 2, sequence (P41597 whole entry): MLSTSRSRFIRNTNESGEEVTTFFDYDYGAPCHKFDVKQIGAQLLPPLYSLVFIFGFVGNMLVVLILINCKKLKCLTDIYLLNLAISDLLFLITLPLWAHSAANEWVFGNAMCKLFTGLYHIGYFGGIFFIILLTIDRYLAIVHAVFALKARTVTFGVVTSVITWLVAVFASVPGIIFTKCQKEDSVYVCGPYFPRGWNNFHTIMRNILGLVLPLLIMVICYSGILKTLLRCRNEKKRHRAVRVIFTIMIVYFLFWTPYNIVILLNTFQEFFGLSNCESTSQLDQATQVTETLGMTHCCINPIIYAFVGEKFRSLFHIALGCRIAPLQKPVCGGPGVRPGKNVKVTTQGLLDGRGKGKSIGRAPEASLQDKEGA
Data set [2] deals with T1, C-C chemokine receptor type 3 (Homo sapiens) (UniProt P51677).
T1 sequence (whole entry): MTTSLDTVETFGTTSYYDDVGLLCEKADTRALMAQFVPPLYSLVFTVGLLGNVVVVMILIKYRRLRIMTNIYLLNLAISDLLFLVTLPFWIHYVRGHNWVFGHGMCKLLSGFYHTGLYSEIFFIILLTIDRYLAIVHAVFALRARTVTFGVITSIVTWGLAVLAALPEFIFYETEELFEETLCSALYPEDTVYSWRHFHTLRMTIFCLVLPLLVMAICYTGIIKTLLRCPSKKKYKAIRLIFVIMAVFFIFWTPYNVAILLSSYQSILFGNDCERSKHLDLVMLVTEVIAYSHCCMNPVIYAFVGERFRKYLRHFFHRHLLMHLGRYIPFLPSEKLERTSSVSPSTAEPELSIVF
Briefly: Inhibition of CCR3 at 1 uM. An outline of the steps:
(§1)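 Cerep selectivity panel of over 50 ion channels, transporters, chemokine receptors and other GPCRs. Single test concentration of 1 μM, scored for significant inhibition.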

In data set [3] the target is T2, C-X-C chemokine receptor type 5 (Homo sapiens) (UniProt P32302).
T2 sequence (whole entry): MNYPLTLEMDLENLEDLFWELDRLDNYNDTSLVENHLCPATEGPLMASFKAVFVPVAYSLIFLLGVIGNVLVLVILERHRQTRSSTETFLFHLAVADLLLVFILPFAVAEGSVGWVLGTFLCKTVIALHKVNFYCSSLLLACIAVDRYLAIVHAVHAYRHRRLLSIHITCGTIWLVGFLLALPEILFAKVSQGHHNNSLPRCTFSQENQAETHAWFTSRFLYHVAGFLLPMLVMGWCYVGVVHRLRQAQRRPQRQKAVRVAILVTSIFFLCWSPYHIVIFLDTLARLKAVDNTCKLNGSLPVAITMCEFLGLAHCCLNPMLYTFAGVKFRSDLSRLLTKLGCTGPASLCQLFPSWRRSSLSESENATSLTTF
As to the kind of experiment: Inhibition of CXCR5 at 1 uM. An outline of the steps:
as §1

A short description of data set [4]: Fraction unbound in human serum at 1 to 10 uM. Type of data set: ADME, cell-free. An outline of the steps: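 Serum protein binding measured in human serum at 1 and 10 μM test concentrations. Read-out is the free (unbound) fraction.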
The test system of data set [5] is Liver. As to the kind of experiment: Metabolic stability in human liver S9 fraction assessed as glutathione adduct formation in presence of glutathione and NADPH. Type of data set: ADME, subcellular.
Data set [6] in a line: Half life in cynomolgus monkey at 5 mg/kg, iv. Format: ADME, organism-based, Macaca fascicularis. The note with it: in vivo. More on the design: dose 5 mg/kg, route intravenous. An outline of the steps: (§2)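 Pharmacokinetics run in rats, dogs, cynomolgus monkeys and chimpanzees, with two animals per species for the iv arm and two per species for the oral arm. Parameters were derived per species and route: CL, Vss and T1/2 from iv dosing; Cmax, Tmax, AUC, T1/2 and F% from oral dosing. Values are reported as mean ± spread.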

The nature of data set [7]: Oral bioavailability in cynomolgus monkey at 30 mg/kg. The note with it: in vivo. Format: ADME, organism-based, Macaca fascicularis. An outline of the steps:
as §2

A short description of data set [8]: Clearance in chimpanzee at 1 mg/kg, iv. Type of data set: ADME, organism-based, Pan troglodytes. Details: dose 1 mg/kg, route intravenous. The note with it: in vivo. The method, boiled down:
as §2

Turning to `COc1ccc([C@]2(O)CC[C@H](N3CC[C@@H](NC(=O)CNC(=O)c4cccc(C(F)(F)F)c4)C3)CC2)cn1.CS(=O)(=O)O`, the IC50 in data set [1] stood at 6 nM. For the same molecule, the inhibition result in data set [2] and in data set [3] was “inactive” in each case. The molecule also gave a fraction unbound at up to 10 µM in data set [4] of 0.58. In addition, in data set [5], the Stability entry was “Stable”. This molecule also showed a half-life in data set [6] of 2.2 h. In data set [7], this molecule had a bioavailability of 13%. In data set [8], this molecule had a clearance of 5.83 mL/min/kg.
